The species entered for test [1] is Mus musculus. The test is described as follows: Inhibition of hedgehog signaling pathway in mouse NIH/3T3 cells assessed as downregulation of Shh-induced Gli1 mRNA expression levels at 300 nM after 36 hrs by RT-qPCR analysis. The test is classed as cell-based. Put shortly: (§1)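 NIH-3T3 or C3H10T1/2 cells treated as indicated for 36 h, then collected for RT-qPCR of Gli1 and ptch1 mRNA. Data given as mean ± SD.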
A general note: Real-time PCR tracks product formation cycle by cycle.

Test [2] addresses T1, Zinc finger protein GLI1 (Homo sapiens) (UniProt P08151).
T1 sequence (whole entry): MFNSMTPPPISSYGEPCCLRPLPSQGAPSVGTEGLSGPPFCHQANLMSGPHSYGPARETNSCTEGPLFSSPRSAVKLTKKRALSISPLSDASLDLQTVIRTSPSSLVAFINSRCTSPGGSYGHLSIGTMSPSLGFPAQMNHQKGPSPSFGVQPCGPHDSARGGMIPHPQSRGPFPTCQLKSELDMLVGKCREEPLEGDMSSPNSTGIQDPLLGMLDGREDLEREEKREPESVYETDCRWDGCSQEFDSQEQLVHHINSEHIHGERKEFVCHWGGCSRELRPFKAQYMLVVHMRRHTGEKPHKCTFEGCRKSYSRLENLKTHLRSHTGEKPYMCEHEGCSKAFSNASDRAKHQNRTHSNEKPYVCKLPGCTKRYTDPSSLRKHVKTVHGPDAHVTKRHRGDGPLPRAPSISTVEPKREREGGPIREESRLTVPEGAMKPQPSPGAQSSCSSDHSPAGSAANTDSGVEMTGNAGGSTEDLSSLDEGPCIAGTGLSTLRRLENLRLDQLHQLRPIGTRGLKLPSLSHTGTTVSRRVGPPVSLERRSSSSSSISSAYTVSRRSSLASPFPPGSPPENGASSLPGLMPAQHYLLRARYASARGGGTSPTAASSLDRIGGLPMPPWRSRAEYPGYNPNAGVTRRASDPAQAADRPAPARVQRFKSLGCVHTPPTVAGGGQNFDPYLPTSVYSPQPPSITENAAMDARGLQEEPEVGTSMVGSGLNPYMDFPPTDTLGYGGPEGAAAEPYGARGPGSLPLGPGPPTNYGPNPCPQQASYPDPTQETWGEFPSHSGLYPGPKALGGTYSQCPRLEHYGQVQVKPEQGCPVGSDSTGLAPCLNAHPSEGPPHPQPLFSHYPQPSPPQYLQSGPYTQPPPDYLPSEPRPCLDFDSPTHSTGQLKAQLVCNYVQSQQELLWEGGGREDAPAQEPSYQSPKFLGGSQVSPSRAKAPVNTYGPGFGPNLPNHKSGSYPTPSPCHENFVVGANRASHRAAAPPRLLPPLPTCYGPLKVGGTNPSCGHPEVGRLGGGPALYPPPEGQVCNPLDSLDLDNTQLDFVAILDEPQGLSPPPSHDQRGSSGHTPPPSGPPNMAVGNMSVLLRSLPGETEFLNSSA
The test is described as follows: Inhibition of biotin-labeled Gli1binding sequence binding to Flag-tagged Gli1 (unknown origin) expressed in mouse NIH/3T3 cells at 1 uM by EMSA. The test is classed as cell-based. In a few lines:
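EMSA with biotin-labeled Gli-binding sequence from the twist1 promoter, probing Gli1 DNA binding. Unlabeled Gli-binding sequence served as competitor.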
A general note: In EMSA bound probe runs differently from free probe, usually more slowly.

Test [3] is filed under the species Mus musculus. The test is described as follows: Inhibition of hedgehog signaling pathway in mouse Shh Light2 cells harboring Gli2 plasmid assessed as reduction in Gli2-mediated transcriptional activity by luciferase reporter gene assay. The test is classed as cell-based. In general terms: In a reporter assay the amount or activity of a reporter protein is the signal.

The species named for test [4] is Mus musculus. The test is described as follows: Inhibition of hedgehog signaling pathway in mouse C3H10T1/2 cells assessed as downregulation of Shh-induced Gli1 mRNA expression levels at 300 nM after 36 hrs by RT-qPCR analysis. Type of test: cell-based. Put shortly:
as §1

For test [5], the species on record is Mus musculus. The test is described as follows: Inhibition of hedgehog signaling pathway in mouse NIH/3T3 cells harboring sufu shRNA assessed as downregulation of ptch1 mRNA expression at 300 nM by RT-qPCR analysis. The test is classed as cell-based.
Test [6] deals with Medulloblastoma cell. Briefly: Induction of apoptosis in mouse Ptch+/- p53-/- medulloblastoma cells implanted in athymic nude mouse at 25 to 50 mg/kg, ip bid for 15 consecutive days by TUNEL assay. Type of test: functional, organism-based. In a few lines: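 Apoptosis in subcutaneous ptch+/−;p53−/− medulloblastoma allografts in nude mice (n = 5), dosed ip twice daily for 15 days. Tumor sections stained by TUNEL and apoptotic cells imaged at 60×.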

The species named for test [7] is Mus musculus. Briefly: Inhibition of hedgehog signaling pathway in mouse Light2 cells harboring wild type Smo after 36 hrs by Gli luciferase activity. Type of test: cell-based. In a few lines: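 Light II cells (NIH-3T3 stably carrying Gli-responsive firefly luciferase and Renilla vector) transfected with wild-type, D473H or W535L Smo plasmid. Exposed to compound for 36 h, then dual luciferase assay with firefly/Renilla normalization. IC50 derived and given as mean ± SD.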

For test [8], the species on record is Mus musculus. The test is described as follows: Inhibition of hedgehog signaling pathway in mouse NIH/3T3 cells assessed as reduction in edogenous expression of Gli2 protein by immunoblot analysis. The test is classed as cell-based. In a few lines:
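NIH-3T3 cells cultured in 10% FBS were exposed to compound at various concentrations for 24 h. Endogenous Gli1 and Gli2 detected by Western blot.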

The species entered for test [9] is Mus musculus. The test is described as follows: Inhibition of hedgehog signaling pathway in mouse NIH/3T3 cells hoarboring Gli1 plasmid assessed as reduction in ectopic expression of Gli1 protein at 50 to 1000 nM by immunoblot analysis. The test is classed as cell-based.
The species entered for test [10] is Mus musculus. The test is described as follows: Inhibition of hedgehog signaling pathway in mouse C3H10T1/2 cells assessed as downregulation of Shh-induced ptch1 mRNA expression levels at 300 nM after 36 hrs by RT-qPCR analysis. Type of test: cell-based. In a few lines:
as §1

For test [11], the species on record is Mus musculus. The test is described as follows: Inhibition of hedgehog signaling pathway in mouse NIH/3T3 cells hoarboring Gli2 plasmid assessed as reduction in ectopic expression of Gli2 protein at 50 to 1000 nM by immunoblot analysis. The test is classed as cell-based.
In test [12] the test system is Medulloblastoma cell. The test is described as follows: Antiproliferative activity against mouse Ptch+/- p53-/- medulloblastoma cells assessed as reduction in cell proliferation after 72 hrs by MTS assay. The test is classed as functional, cell-based. Put shortly: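 Tumor cells obtained from ptch+/−;p53−/− medulloblastoma allografts by mechanical mincing and collagenase digestion. Cultured in Neurobasal A with B-27, EGF 20 ng/mL, bFGF 20 ng/mL, nonessential amino acids and N-acetylcysteine 60 μg/mL. Exposed to compounds for 72 h, then proliferation read by MTS assay. Data given as mean ± SD.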

Test [13] is filed under the species Mus musculus. Briefly: Inhibition of hedgehog signaling pathway in mouse Ptch+/- p53-/- medulloblastoma cells assessed as reduction in GLI1 mRNA expression at 3 uM by RT-qPCR analysis. In a few lines:
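ptch+/−;p53−/− medulloblastoma cells kept in Neurobasal A/B-27 medium with EGF and bFGF, then treated. Gli1 and ptch1 mRNA measured by RT-qPCR. Data given as mean ± SD.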

The species named for test [14] is Mus musculus. The test is described as follows: Inhibition of hedgehog signaling pathway in mouse Light2 cells in Shh conditioned medium at 1 uM by Gli-luciferase reporter gene assay relative to control. Type of test: cell-based.
Test [15] concerns the target Bromodomain-containing protein 4 (Homo sapiens) (UniProt O60885). Briefly: Inhibition of BRD4 (unknown origin) at 10 uM.
The species named for another test is Homo sapiens. Briefly: Inhibition of TNFalpha-induced NFkappaB activation in HEK293 cells at 1 uM after 24 hrs by dual luciferase reporter gene assay. Type of test: cell-based. Put shortly: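 HEK293 cells carrying NF-κB firefly reporter plus Renilla, stimulated with TNF-α and treated for 24 h. Cells lysed for dual luciferase assay, firefly signal normalized to Renilla. Data given as mean ± SD.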

Activity calls are given as the source filed them. The calls are words filed in the database; no cut-off is given here.

Regarding `COc1ccc(CN2C[C@@H]3CN(S(=O)(=O)c4ccc(Cl)cc4)CC[C@@H]3Oc3c(NC(=O)C4CC4)cccc3C2=O)cc1` (racemic), the inhibition result in the test listed under Mus musculus [1], in the test filed under Mus musculus [4], in the test listed under Mus musculus [5], in the test filed under Mus musculus [9], in the test filed under Mus musculus [10] and in the test filed under Mus musculus [11] was “Active” throughout. Further, the inhibition entry in the test filed under Mus musculus [13] was “Active”. Moreover, the inhibition result (in [2]; in test [15]; in the test filed under Homo sapiens) was “inactive” throughout. Also, the inhibition entry in the test listed under Mus musculus [3] was “Dose-dependent effect”; in the test listed under Mus musculus [7] it was “Dose-dependent effect”; in the test listed under Mus musculus [8], “Dose-dependent effect”; in the test filed under Mus musculus [14], 97%. In the test on Medulloblastoma cell [6], the result was Active. Further, the Activity entry in the test on Medulloblastoma cell [12] was “Dose-dependent effect”.

What is called inhibition is the relative decrease from the control value, in per cent.

The record behind these values is ChEMBL document CHEMBL4017514, “Discovery of Novel Macrocyclic Hedgehog Pathway Inhibitors Acting by Suppressing the Gli-Mediated Transcription” (J Med Chem, 2017).
